H9c2 TAG inh = reduces triacylglycerol accumulation in H9c2 cells. Nile Red lipid (TAG) fluorescence; cells loaded with 200 µM oleic acid. AID 651582. 230,000 tested, 0.66% active. inhibition, % at 12.5 µM;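 active = pattern-corrected inhibition of lipid staining of at least 50% with the nuclear-stain viability signal not falling by more than 50%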;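 also: 0% = DMSO wells and 100% = triacsin C control wells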
SMARCA2 act = activators of SMARCA2 function. MG213 cells, MMTV-luciferase reporter, dexamethasone, overnight. activation, % at 9.1 µM. 370,000 tested, 1% active. AID 652017; in the data active = activation above about 7.8%;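 also: 0% = vehicle wells and 100% = reference activator wells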
SR-BI HDL uptake = inhibitors of mouse SR-BI mediated HDL lipid uptake | Q61009 | ldlA[mSR-BI] CHO cells, DiI-HDL uptake fluorescence, 3 h | inhibition, % at 12.5 µM | 320,000 tested, 0.96% active | AID 488896;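 active = mean replicate inhibition of at least 70% and a set share of replicates each scoring 70 or more; inconclusive = meets just one of the two criteria; inactive = fails both criteria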;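 also: 0% = median of neutral control wells and 100% = median of positive control wells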
Target sequence (Q61009 whole entry, looked up): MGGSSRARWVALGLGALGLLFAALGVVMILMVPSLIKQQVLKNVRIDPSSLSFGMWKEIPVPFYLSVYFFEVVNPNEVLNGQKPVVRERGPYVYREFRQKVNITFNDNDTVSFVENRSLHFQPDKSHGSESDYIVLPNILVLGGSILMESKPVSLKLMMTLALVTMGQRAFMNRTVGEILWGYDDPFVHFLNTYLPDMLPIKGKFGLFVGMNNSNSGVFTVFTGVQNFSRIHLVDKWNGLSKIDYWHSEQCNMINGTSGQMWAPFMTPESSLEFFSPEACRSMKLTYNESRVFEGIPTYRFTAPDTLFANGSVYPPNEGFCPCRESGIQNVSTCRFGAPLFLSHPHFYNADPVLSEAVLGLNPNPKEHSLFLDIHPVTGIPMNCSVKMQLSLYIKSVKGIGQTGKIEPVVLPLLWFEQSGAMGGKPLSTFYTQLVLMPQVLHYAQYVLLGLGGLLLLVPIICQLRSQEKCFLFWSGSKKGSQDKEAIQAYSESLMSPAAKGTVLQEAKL
SR-BI uptake up = enhances SR-BI lipid uptake from DiI-HDL. activation, % at 12.5 µM. 320,000 tested, 0.096% active. CHO ldlA[mSR-BI] cells, DiI-HDL uptake fluorescence, 3 h; 100 = double the neutral-control signal. AID 504775;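 active = mean replicate activation of at least 60% and every replicate at or above 60%; inconclusive = mean or all-replicate condition met, but not both; inactive = mean below 60% and not all replicates reaching 60%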;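 also: 0% = median plate neutral-control signal and 100% = twice that signal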
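Assay system: LDL receptor-deficient CHO ldlA cells overexpressing murine SR-BI / Medium: BSA-supplemented, HEPES-buffered Ham's F12, pH 7.4 / Probe or stimulus: DiI-labelled HDL at 10 µg/mL final / Timing: compound with DiI-HDL co-incubation, 3 h at 37 °C / Technique: bottom-read cell fluorescence after medium removal, ex 550/em 595 nm / Measure: HDL uptake via cellular fluorescence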
Vif imaging = blocks HIV Vif function. HEK293T cells, Vif self-association by quenched fluorescence, imaging, 24 h. 340,000 tested, 0.35% active. inhibition, % at 7.49 µM; in the data active = inhibition above about 50%, passing the limit was not always enough; inconclusive = no clear call, values can overlap the other calls; inactive = below about 31%
SMARCA2 act conf = SMARCA2 activation, confirmation screen | shares compounds with SMARCA2 act | MG213 cells, MMTV-luciferase with dexamethasone, luminescence, overnight; MG213 cells expressing E1A, Rb sequestered; DMSO wells 0%, reference activator 100% | activation, % at 9.1 µM | 3,500 tested, 30% active;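 active = activation above its plate's cutoff, the mean activation of tested wells plus 3 SD, cut at about 7.9% in these data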
GAL4-VP16 Luc = activates GAL4-VP16 luciferase, flagging SMARCA2 activator hits; 3,500 tested, 41% active; HEK293 GAL4-VP16 pG5luc reporter, luciferase luminescence; scaled: DMSO wells 0%, SAHA wells 100%; shares compounds with SMARCA2 act; AID 686939; activation, % at 9.1 µM;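 active = activation above the solvent-only control well mean plus 3 SD, averaged across control plates, cut at about 5.2% in these data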
Starred values were filed as active, the others as inactive; u = inconclusive; x = not tested or not shown. This is a sample that favours compounds with a hit; in the whole collection about 2.5% have one here.

SMILES | H9c2 TAG inh | SMARCA2 act | SR-BI HDL uptake | SR-BI uptake up | Vif imaging | SMARCA2 act conf | GAL4-VP16 Luc
Cc1cccc(C=NNc2cc(C)c3cccc(C)c3n2)n1 | x | 5.8 | x | x | x | x | x
O=C(CNCc1ccccc1Cl)Nc1ccc2c(c1)OCCO2 | -1.6 | 13.3* | x | x | x | 12.7* | 6.9*
COc1ccc2[nH]c3c(C)c4ccncc4c(C)c3c2c1 | x | 16.4* | 30.3 | -30.3 | -7.6 | 47.8* | 1.2
O=C(CSc1nnc(-c2ccccn2)n1-c1ccccc1)c1ccc2c(c1)OCO2 | x | -4.5 | x | x | x | x | x
NC(CCc1ccccc1)c1csc(Nc2ccc(C(=O)NCCO)cc2)n1 (stereo not given) | 9.7 | -2.5 | x | x | -4.5 | x | x
COc1ccccc1-c1nn2c(-c3ccco3)nnc2s1 | x | 14.6* | -15.1 | 15.1 | -1.2 | 26.3* | 10.4*
CCOC(=O)c1c(NC(=O)CN(C)C)sc(C(=O)N(CC)CC)c1C | 10.1 | -3.1 | -2.7 | 2.7 | -4.6 | x | x
O=C(/C=C/Nc1ccc(F)c(Cl)c1)c1ccccc1 | x | 9.3* | 8.8 | -8.8 | 0.0 | 6.7 | 13.3*
COC(=O)[C@]12C[C@H](CC(=O)NCCc3ccccc3OC)C(=O)N(Cc3ccccc3)C1=C[C@H](COCc1ccccc1)O[C@@H]2C | x | -1.5 | x | x | x | x | x
CSCCNC(=O)c1ccc(OC2CCN(CCc3ccccc3)CC2)cc1 | -1.3 | 8.0* | x | x | 0.0 | -1.2 | -0.2
C=C1c2cc(C)ccc2NC(=O)N1c1ccccc1 | -4.1 | -0.2 | -21.1 | 21.1 | 8.1 | x | x
COc1ccccc1NS(=O)(=O)c1cc(N=N/C(C(=O)Nc2ccc(Cl)cc2)=C(/C)O)ccc1C | -4.7 | -1.0 | 7.1 | -7.1 | 19.1 | x | x
Cc1nn(CCOc2ccccc2)c(=O)n1-c1c(F)cccc1F | x | 9.8* | -6.8 | 6.8 | 3.5 | 3.3 | 8.0*
Cc1cccc(C)c1NC(=O)C(c1ccnc2ccccc12)N1CCN(C)CC1 (stereo not given) | x | -4.3 | x | x | x | x | x
COc1ccc(-c2c[n+](CC(=O)OC3CC(C)CCC3C(C)C)c3n2CCC3)cc1 (stereo not given) | 6.6 | -11.6 | 35.0 | -6.3 | -20.1 | x | x
CCCCN1CC(N2CCN(CCO)CC2)CS1(=O)=O (stereo not given) | x | -1.6 | x | x | x | x | x
COc1cc(C)ccc1OCc1cc(C(=O)N2CCN(C)C[C@@H]2c2ccccc2)no1 | x | 8.7* | 39.7 | -39.7 | -5.9 | 3.9 | 2.1
C=CCN1C(=O)[C@@H](CC(=O)NCCCOC)[C@]2(C(=O)OC)CCCCC=C12 | x | -1.9 | x | x | x | x | x
Cc1ccc(Cn2cc(CN(C(C)(C)C)S(=O)(=O)c3ccccc3Br)nn2)cc1 | x | -3.7 | x | x | x | x | x
O=C1C(=Cc2cccs2)CCc2ccccc21 | x | 10.1* | x | x | x | 8.2* | 7.0*
COc1ccc(NC(=S)N(CCc2c(C)[nH]c3ccccc23)Cc2cccnc2)cc1 | 4.5 | 9.1* | 7.9 | -7.9 | -15.0 | -1.8 | 0.2
O=C(O)c1cccc(Nc2c([N+](=O)[O-])c(=O)oc3ccccc23)c1 | 3.4 | 8.9* | -17.7 | 17.7 | 13.5 | -2.7 | 0.6
COCCCN1C(=O)[C@H](CC(=O)NCCC(C)C)[C@]2(C(=O)OC)CCCCC=C12 | x | 0.4 | x | x | x | x | x
c1cncc(-c2nc3cc4ccccc4cc3[nH]2)c1 | x | 8.4* | 18.1 | -18.1 | -0.5 | 13.2* | 17.5*
CCC[C@@H](CN[C@@H](CNC)C(C)C)NCCCCc1ccccc1 | 33.3 | 0.0 | -7.8 | 7.8 | -4.1 | x | x
SMILES | H9c2 TAG inh | SMARCA2 act | SR-BI HDL uptake | SR-BI uptake up | Vif imaging | SMARCA2 act conf | GAL4-VP16 Luc
COc1ccc(CCNC(=O)c2coc(=O)c(Br)c2)cc1 | x | 28.5* | x | x | x | 12.0* | 11.2*
O=C(N=Nc1c(O)[nH]c2ccccc12)c1ccco1 | 17.7 | 8.2* | -5.4 | 5.4 | -2.8 | 23.3* | 9.8*
c1ccc2c(c1)OCc1nccn1-2 | x | -1.6 | x | x | x | x | x
COc1ccc(COc2ccsc2C(=O)Nc2ccc(Cl)c(Cl)c2)cc1 | x | 10.7* | 7.2 | -7.2 | 2.7 | -2.7 | -1.0
C[C@@H](CO)NC(=O)c1[nH]cnc1C(=O)Nc1ccccc1 | x | -2.6 | x | x | x | x | x
COc1ccc(-c2cc(C)no2)cc1S(=O)(=O)Nc1ccc(NC(C)=O)cc1 | x | 8.7* | 5.0 | -5.0 | -5.7 | -2.2 | 1.9
CCOCCCNC(=O)c1cccc(OC2CCN(S(C)(=O)=O)CC2)c1 | x | 8.3* | -11.1 | 11.1 | -1.0 | 7.5 | 10.5*
Nc1[nH]c(C(=O)c2ccccc2)c(-c2ccccc2C(F)(F)F)c1C(=O)c1c[nH]c2ccccc12 | x | -3.1 | x | x | x | x | x
C(=C\c1nc(-c2ccccc2)no1)/c1ccccc1 | x | 8.9* | -6.1 | 6.1 | -6.8 | 9.3* | 9.1*
CCc1ccc(S(=O)(=O)NCCc2cn3ccc(C)cc3n2)s1 | x | 0.5 | 0.4 | -0.4 | -0.7 | x | x
N#Cc1ccc(OCC(=O)NCC2(N3CCCCC3)CCCCC2)cc1 | 3.9 | 6.2 | -4.4 | 4.4 | -2.2 | x | x
COc1cccc(NC(=O)NCCC2=CCCCC2)c1 | x | 15.9* | -4.3 | 4.3 | -6.1 | 5.3 | 11.5*
Cc1[nH]c2ccccc2c1CC(=O)Nc1ccc(Nc2cccnc2)c(-c2ccc(-c3ccccc3)cc2F)c1 | x | -1.5 | x | x | x | x | x
COc1cc(OC)c(NC(=O)CCNC(=O)Cn2cnc3ccccc3c2=O)cc1Cl | -2.0 | -2.9 | 18.8 | -18.8 | x | x | x
Cc1[nH]c2ccccc2c1C(=O)c1c(N)[nH]c(C(=O)c2ccccc2)c1-c1ccc(Cl)cc1 | x | -7.0 | x | x | x | x | x
O=C(CCN1C(=O)/C(=C/C=C/c2ccccc2)SC1=S)Nc1ccccn1 | 12.5 | -5.8 | 28.6 | -28.6 | 3.2 | x | x
COc1ccc2c(CCNC(=O)c3ccco3)c[nH]c2c1 | x | 9.6* | 9.6 | -9.6 | -4.9 | 3.4 | 0.6
COc1ccc(C(=O)NC2CCCCC2)cc1S(=O)(=O)N1CCOCC1 | x | 14.7* | x | x | -43.6 | -2.0 | -1.3
COc1ccc(C2CC(c3ccc(OC)c(OC)c3)=NN2C(=O)c2ccccc2)cc1 (stereo not given) | x | 13.3* | 2.0 | -2.0 | 27.6 | 12.5* | 3.1
Cc1cc2nc(-c3cccnc3SCC(=O)NC(C)C)[nH]c2cc1C | 15.7 | 10.6* | 15.7 | -15.7 | 3.6 | 8.4* | 8.9*
C=CCN1[C@H](C)COc2cc(N3CCSCC3)ccc2S1(=O)=O | x | -0.2 | x | x | x | x | x
Cc1csc(-c2coc3cc(O)cc(C)c3c2=O)n1 | x | 9.0* | 11.4 | -4.7 | -14.4 | 15.5* | 7.5*
